According to ChEMBL document CHEMBL2375351, “Degradation of MAC13243 and studies of the interaction of resulting thiourea compounds with the lipoprotein targeting chaperone LolA” (Bioorg Med Chem Lett, 2013):
Values after ≈ are worked out from the molar mass of the structure shown. Active and inactive are the calls of the source. The calls are words filed in the database; no cut-off is given here.

What was measured:
[1] = tested on: Pseudomonas aeruginosa; test: Antibacterial activity against Pseudomonas aeruginosa PAO1 assessed as growth inhibition after 16 hrs; type: functional; settings: PAO1, 16 h
Outline: (§1)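 Broth microdilution in liquid LB with B. subtilis 168 or P. aeruginosa PAO1. Overnight cultures were diluted 1:100, grown to OD600 0.4, then diluted 1:100,000 into serially diluted compound (1–256 µg/mL). Plates were incubated 16 h at 37 °C, static, except B. subtilis, which was shaken at 250 rpm. MIC is the lowest concentration giving OD600 below 0.05.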

[2] = tested on: Bacillus subtilis; test: Antibacterial activity against Bacillus subtilis 168 assessed as growth inhibition after 16 hrs; type: functional; settings: subsp. subtilis str. 168, 16 h; outline: as §1
[3] = tested on: Escherichia coli; test: Antibacterial activity against Escherichia coli MG1655 overexpressing lolA assessed as growth inhibition after 16 hrs; type: functional; settings: MG1655, 16 h
[4] = Binding affinity to Escherichia coli LolA
[5] = tested on: Escherichia coli; test: Binding affinity to LolA in Escherichia coli EB68 assessed as change in cell shape from rod to sphere at 10 ug/mL measured every 1 hr for 4 hrs by phase contrast microscopic analysis
Outline: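 E. coli EB68 (MG1655) was subcultured 1:100 into LB and grown to OD600 ~0.5, then washed once in fresh medium. Cells were resuspended in LB with compound at 10 µg/mL, placed on poly-lysine-treated slides and examined by phase contrast light microscopy at 1 h intervals for rod-to-sphere shape change.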

[6] = tested on: Escherichia coli; test: Potency index, ratio of MIC for Escherichia coli EB2120 conditional lolA strain with lolA deletion and complementing copy placed at araBAD locus in presence of 0.2% arabinose to MIC in presence of 0.00002% of arabinose; type: functional
[7] = tested on: Escherichia coli; test: Potency index, ratio of MIC for Escherichia coli AG1 overexpressing lolA to MIC for lolA-deficient Escherichia coli AG1; type: functional
[8] = Half life of the compound in DMSO at 250 uM measured up to 48 hrs by reverse phase HPLC analysis; type: physicochemical
Outline: (§2)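 Compound at 250 µM final was incubated in DMSO, H2O, 50 mM acetate buffer (pH 4) or 50 mM citrate buffer (pH 11). Samples were analysed over time by reverse phase C18 HPLC using a 10 min gradient of 0.1% TFA water to acetonitrile, with detection at 270 nm. Parent peak areas were plotted against time and fit to exponential decay.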

[9] = Half life of the compound in citrate buffer at pH 11 at 250 uM measured up to 48 hrs by reverse phase HPLC analysis; type: physicochemical; outline: as §2
[10] = Half life of the compound in water at 250 uM measured up to 48 hrs by reverse phase HPLC analysis; type: physicochemical; outline: as §2
[11] = Half life of the compound in acetate buffer at pH 4 at 250 uM measured up to 48 hrs by reverse phase HPLC analysis; type: physicochemical; outline: as §2
[12] = tested on: Escherichia coli; test: Antibacterial activity against Escherichia coli EB2120 conditional lolA strain with lolA deletion and complementing copy placed at araBAD locus at 1 to 256 ug/mL after 18 hrs in presence of 0.00002 to 0.2% of arabinose; type: functional, organism-based
Outline: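 Conditional lolA strain EB2120 (chromosomal lolA deleted, complementing copy at araBAD under arabinose control), grown to OD600 ~0.4–0.5. […] Fold sensitization is the MIC under LolA depletion relative to the fully complemented 0.2% arabinose condition.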

[13] = tested on: Escherichia coli; test: Potency index, ratio of MAC13243 MIC to compound MIC for Escherichia coli MG1655 overexpressing lolA; type: functional
[14] = Binding affinity to recombinant Escherichia coli LolA by STDD NMR spectra analysis

For N=C(N)NCc1ccc(Cl)cc1, the MIC [1] was 128 mg/L (≈ 697 µM), the MIC [2] was > 256 mg/L and the MIC [3] was 256 mg/L (≈ 1390 µM).

For C/N=C(\NC)SCc1ccc(Cl)c(Cl)c1, the MIC [1] was 256 mg/L (≈ 973 µM), the MIC [2] was > 256 mg/L and the MIC [3] was 256 mg/L (≈ 973 µM).

In the case of COc1ccc(CCN2CN=C(SCc3ccc(Cl)cc3)NC2)cc1OC, the Kd [4] is reported as 8 µM, the MIC [1] is reported as 32 mg/L (≈ 78.8 µM) and the MIC [2] is reported as 256 mg/L (≈ 631 µM). The MIC [3] was 8 mg/L (≈ 19.7 µM), the Activity [5] was “Active” and the Ratio [6] was 32. The Ratio [7] was 16, the half-life at 250 µM [8] was 257 h and the half-life at 250 µM [9] was 59 h. It also gave a half-life at 250 µM [10] of 13 h and a half-life at 250 µM [11] of 4 h.

For COc1ccc(CSC(=N)N)cc1, the MIC [1] was 32 mg/L (≈ 163 µM), the MIC [2] was > 256 mg/L and the MIC [3] was > 256 mg/L.

In the case of C[C@@H]1O[C@@H]1P(=O)(O)O [FOSFOMYCIN], the Ratio [6] is reported as 16.

For CCn1cc(C(=O)O)c(=O)c2cc(F)c(N3CCNCC3)cc21, the Activity [12] was “inactive”.

In the case of N=C(N)CSCc1ccc(Cl)cc1, the MIC [1] is reported as 128 mg/L (≈ 596 µM), the MIC [2] is reported as > 256 mg/L and the MIC [3] is reported as > 256 mg/L.

In the case of CO[C@H]1/C=C/O[C@@]2(C)Oc3c(C)c(O)c4c(O)c(c(/C=N/N5CCN(C)CC5)c(O)c4c3C2=O)NC(=O)/C(C)=C\C=C\[C@H](C)[C@H](O)[C@@H](C)[C@@H](O)[C@@H](C)[C@H](OC(C)=O)[C@@H]1C, the Activity [12] is reported as “inactive”.

For N=C(N)SCc1ccc(Br)cc1, the MIC [1] was 16 mg/L (≈ 65.3 µM), the MIC [2] was > 256 mg/L and the MIC [3] was 4 mg/L (≈ 16.3 µM).

For CC1(C)S[C@@H]2[C@H](NC(=O)[C@H](N)c3ccccc3)C(=O)N2[C@H]1C(=O)O, the Activity [12] was “inactive”.

For N=C(N)Sc1ccc(Cl)cc1, the MIC [1] was 64 mg/L (≈ 343 µM), the MIC [2] was 4 mg/L (≈ 21.4 µM) and the MIC [3] was > 256 mg/L.

With Oc1cc(Cl)ccc1Oc1ccc(Cl)cc1Cl the Activity [12] was “inactive”.

For N=C(N)OCc1ccc(Cl)cc1, the MIC [1] was 32 mg/L (≈ 173 µM), the MIC [2] was > 256 mg/L and the MIC [3] was 32 mg/L (≈ 173 µM).

For N=C(N)SCc1ccc(F)cc1, the MIC [1] was 16 mg/L (≈ 86.8 µM), the MIC [2] was > 256 mg/L and the MIC [3] was 16 mg/L (≈ 86.8 µM).

With N=C(N)SCCCc1ccc(Cl)cc1 the MIC [1] was 128 mg/L (≈ 560 µM), the MIC [2] was > 256 mg/L and the MIC [3] was > 256 mg/L.

For N=C(N)CCc1ccc(Cl)cc1, the MIC [1] was 128 mg/L (≈ 701 µM), the MIC [2] was > 256 mg/L and the MIC [3] was > 256 mg/L.

In the case of N=C(N)SCc1ccccc1 [BENZYL CARBAMIMIDOTHIOATE], the MIC [1] is reported as 32 mg/L (≈ 192 µM), the MIC [2] is reported as > 256 mg/L and the MIC [3] is reported as 64 mg/L (≈ 385 µM).

For N=C(N)c1ccc(Cl)cc1, the MIC [1] was 64 mg/L (≈ 414 µM), the MIC [2] was 4 mg/L (≈ 25.9 µM) and the MIC [3] was > 256 mg/L.

For N=C(N)SCc1ccc(Cl)cc1, the Ratio [13] was 4, the MIC [1] was 16 mg/L (≈ 79.7 µM) and the MIC [2] was > 256 mg/L. For the same compound, the MIC [3] was 2 mg/L (≈ 9.97 µM), the Kd [14] was 150 µM and the Ratio [6] was 32. The Ratio [7] was 16.

With N=C(N)SCc1ccc(Cl)c(Cl)c1 the MIC [1] was 16 mg/L (≈ 68 µM), the MIC [2] was > 256 mg/L and the MIC [3] was 2 mg/L (≈ 8.51 µM). The Kd [14] was 200 µM, the Activity [5] was “Active” and the Ratio [6] was 32. For the same compound, the Ratio [7] was 16.

In the case of CN[C@@H]1[C@H](O)[C@H](NC)[C@H]2O[C@@]3(O)C(=O)C[C@@H](C)O[C@H]3O[C@@H]2[C@H]1O, the Activity [12] is reported as “inactive”.

In the case of N=C(N)SCCc1ccc(Cl)cc1, the MIC [1] is reported as 128 mg/L (≈ 596 µM), the MIC [2] is reported as > 256 mg/L and the MIC [3] is reported as > 256 mg/L.

For N=C(N)SCc1ccc([N+](=O)[O-])cc1, the MIC [1] was 64 mg/L (≈ 303 µM), the MIC [2] was > 256 mg/L and the MIC [3] was 32 mg/L (≈ 151 µM).

With CN(C)[C@@H]1C(O)=C(C(N)=O)C(=O)[C@@]2(O)C(O)=C3C(=O)c4c(O)cccc4[C@@](C)(O)[C@H]3C[C@@H]12 the Activity [12] was “inactive”.

For N=C(N)SCc1cccc(Cl)c1, the MIC [1] was > 256 mg/L, the MIC [2] was > 256 mg/L and the MIC [3] was 64 mg/L (≈ 319 µM).

In the case of N=C(N)SCc1ccc(Cl)cc1Cl, the MIC [1] is reported as 32 mg/L (≈ 136 µM), the MIC [2] is reported as > 256 mg/L and the MIC [3] is reported as 1 mg/L (≈ 4.25 µM).

In the case of N=C(N)SCc1ccc(I)cc1, the MIC [1] is reported as 32 mg/L (≈ 110 µM), the MIC [2] is reported as > 256 mg/L and the MIC [3] is reported as 16 mg/L (≈ 54.8 µM).

For COc1cc(Cc2cnc(N)nc2N)cc(OC)c1OC, the Activity [12] was “inactive”.

For N=C(N)SCc1ccccc1Cl, the MIC [1] was 64 mg/L (≈ 319 µM), the MIC [2] was > 256 mg/L and the MIC [3] was 16 mg/L (≈ 79.7 µM).

With COc1ccc(CCN)cc1OC the MIC [3] was > 256 mg/L.
